Experimental data published in ChEMBL document CHEMBL1770099, “Aromatic ring functionalization of benzolactam derivatives: new potent dopamine D3 receptor ligands” (Bioorg Med Chem Lett, 2011).

Legend:
D(3) dopamine receptor [1] = biological target: T1, D(3) dopamine receptor (Homo sapiens, UniProt P35462); experiment: Displacement of [3H]Spiperone from human dopamine D3 receptor expressed in CHO cells; assay type: cell-based
D(2) dopamine receptor [2] = biological target: T2, D(2) dopamine receptor (Homo sapiens, UniProt P14416); experiment: Displacement of [3H]Spiperone from human dopamine D2 long receptor expressed in CHO cells; assay type: cell-based
T2 sequence (P14416 whole entry): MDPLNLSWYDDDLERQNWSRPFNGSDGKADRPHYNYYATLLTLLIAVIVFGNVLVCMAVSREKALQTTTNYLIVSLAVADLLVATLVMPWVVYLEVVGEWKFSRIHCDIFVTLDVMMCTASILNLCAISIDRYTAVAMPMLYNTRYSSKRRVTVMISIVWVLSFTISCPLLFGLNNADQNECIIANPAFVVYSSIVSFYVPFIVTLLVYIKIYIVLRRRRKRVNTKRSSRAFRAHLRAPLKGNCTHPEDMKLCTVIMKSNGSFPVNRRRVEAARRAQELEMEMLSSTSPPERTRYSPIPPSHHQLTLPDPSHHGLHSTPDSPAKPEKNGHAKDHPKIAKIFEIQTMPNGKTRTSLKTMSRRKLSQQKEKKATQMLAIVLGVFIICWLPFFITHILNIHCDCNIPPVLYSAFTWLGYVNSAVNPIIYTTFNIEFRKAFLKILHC
Outline: (§1)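 Competition for [3H]spiperone binding to cloned human receptor (D2long, D2short or D4.4) stably expressed in CHO cells; Ki values are means of two to four individual competition experiments, each run in triplicate.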

D(1A) dopamine receptor = D(1A) dopamine receptor (Sus scrofa, UniProt P50130); experiment: Displacement of [3H]SCH-23390 from dopamine D1 receptor in pig striatal membranes; assay type: cell membranes, Striatum, Membrane
Chain of D(1A) dopamine receptor (P50130 whole entry): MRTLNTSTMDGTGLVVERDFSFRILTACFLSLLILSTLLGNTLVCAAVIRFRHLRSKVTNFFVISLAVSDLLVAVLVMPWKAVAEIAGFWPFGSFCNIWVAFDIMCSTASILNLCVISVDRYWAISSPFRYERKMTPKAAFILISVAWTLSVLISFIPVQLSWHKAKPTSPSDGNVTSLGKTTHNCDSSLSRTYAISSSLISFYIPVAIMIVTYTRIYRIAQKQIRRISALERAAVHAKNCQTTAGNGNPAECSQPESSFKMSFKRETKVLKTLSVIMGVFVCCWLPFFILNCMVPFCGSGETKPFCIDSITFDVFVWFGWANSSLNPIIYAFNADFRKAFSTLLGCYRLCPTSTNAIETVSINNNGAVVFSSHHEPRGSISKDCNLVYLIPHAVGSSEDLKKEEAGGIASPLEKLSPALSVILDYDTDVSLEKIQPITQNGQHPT
Outline: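 Competition binding with D1-selective radioligand [3H]SCH23390 on porcine striatal membranes; Ki values are means of two to four individual competition experiments, each run in triplicate.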

[3] = Displacement of [3H]WAY-100635 from pig 5-HT1A receptor; design: species or system Sus scrofa
D(2) dopamine receptor [4] = biological target: T2, D(2) dopamine receptor; experiment: Displacement of [3H]Spiperone from human dopamine D2 short receptor expressed in CHO cells; assay type: cell-based; outline: as §1
D(3) dopamine receptor [5] = biological target: T1, D(3) dopamine receptor; experiment: Agonist activity at human dopamine D3 receptor expressed in dhfr-deficient CHO cells assessed as [3H]thymidine incorporation; assay type: functional, cell-based
[6] = biological target: 5-hydroxytryptamine receptor 2A (Sus scrofa, UniProt P50129); experiment: Displacement of [3H]Ketanserin from pig 5-HT2 receptor
Chain of 5-hydroxytryptamine receptor 2A (P50129 whole entry): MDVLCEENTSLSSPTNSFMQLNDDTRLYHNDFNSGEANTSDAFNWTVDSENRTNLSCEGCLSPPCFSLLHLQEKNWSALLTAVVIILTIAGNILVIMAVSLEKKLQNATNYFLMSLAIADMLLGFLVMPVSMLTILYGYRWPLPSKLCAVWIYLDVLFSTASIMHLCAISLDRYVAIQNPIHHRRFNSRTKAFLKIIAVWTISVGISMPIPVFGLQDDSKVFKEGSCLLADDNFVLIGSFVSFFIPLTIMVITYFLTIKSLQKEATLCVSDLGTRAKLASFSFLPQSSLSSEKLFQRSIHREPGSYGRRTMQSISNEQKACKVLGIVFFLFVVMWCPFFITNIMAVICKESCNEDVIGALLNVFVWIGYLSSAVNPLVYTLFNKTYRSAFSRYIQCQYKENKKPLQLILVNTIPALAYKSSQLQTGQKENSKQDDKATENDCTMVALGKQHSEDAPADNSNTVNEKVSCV

D(4) dopamine receptor = biological target: T3, D(4) dopamine receptor (Homo sapiens, UniProt P21917); experiment: Displacement of [3H]Spiperone from human dopamine D4.4 receptor expressed in CHO cells; assay type: cell-based; outline: as §1
T3 sequence (P21917 whole entry): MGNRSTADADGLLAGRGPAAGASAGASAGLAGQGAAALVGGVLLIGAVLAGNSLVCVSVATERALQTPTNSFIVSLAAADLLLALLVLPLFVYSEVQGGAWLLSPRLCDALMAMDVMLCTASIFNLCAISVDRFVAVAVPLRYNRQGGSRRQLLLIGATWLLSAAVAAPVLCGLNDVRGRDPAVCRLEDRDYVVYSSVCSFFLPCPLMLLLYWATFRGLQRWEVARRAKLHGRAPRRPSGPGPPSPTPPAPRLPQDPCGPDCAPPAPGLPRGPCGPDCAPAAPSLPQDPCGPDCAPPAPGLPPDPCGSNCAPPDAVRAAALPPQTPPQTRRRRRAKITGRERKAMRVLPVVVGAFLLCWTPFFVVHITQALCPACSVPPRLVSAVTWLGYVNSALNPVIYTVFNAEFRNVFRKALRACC

[7] = Displacement of [3H]Prazosin from pig adrenergic alpha1 receptor; design: species or system Sus scrofa
[8] = Selectivity ratio of Ki for dopamine D2 long receptor to Ki for dopamine D3 receptor
D(3) dopamine receptor [9] = biological target: T1, D(3) dopamine receptor; experiment: Binding affinity to dopamine D3 receptor

T1 sequence (P35462 whole entry): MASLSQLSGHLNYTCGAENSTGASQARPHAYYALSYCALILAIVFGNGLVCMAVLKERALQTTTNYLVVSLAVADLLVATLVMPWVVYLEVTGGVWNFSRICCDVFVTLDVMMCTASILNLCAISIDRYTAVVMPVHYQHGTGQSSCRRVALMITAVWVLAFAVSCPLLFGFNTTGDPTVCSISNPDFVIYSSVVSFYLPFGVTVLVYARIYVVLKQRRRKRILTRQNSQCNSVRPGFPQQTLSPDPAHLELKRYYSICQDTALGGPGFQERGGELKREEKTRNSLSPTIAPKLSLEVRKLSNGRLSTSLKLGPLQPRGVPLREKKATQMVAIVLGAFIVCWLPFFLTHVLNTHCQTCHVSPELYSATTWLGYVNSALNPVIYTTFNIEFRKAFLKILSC

Ki (D(3) dopamine receptor [1]) | Ki (D(2) dopamine receptor [2]) | Ki (D(1A) dopamine receptor) | Ki [3] | Ki (D(2) dopamine receptor [4]) | EC50 (D(3) dopamine receptor [5]) | Ki [6] | Ki (D(4) dopamine receptor) | Ki [7] | Ratio Ki [8] | Ki (D(3) dopamine receptor [9]) | Structure (SMILES)
0.27 nM | 3.9 nM | 2900 nM | 1.7 nM | 1.5 nM | 0.33 nM | 1100 nM | 1.3 nM | 5.7 nM |  |  | COc1ccccc1N1CCN(CCCCN2CCCc3ccccc3C2=O)CC1
 | 21 nM | 2500 nM | 2.4 nM | 7 nM |  | 990 nM | 1.9 nM | 2.3 nM |  |  | COc1ccccc1N1CCN(CCCCN2CCc3ccccc3C2=O)CC1
 |  |  |  |  |  |  |  |  | 37 | 2 nM | CC(=O)Nc1ccc(CCN2C[C@@H]3COc4ccc(C#N)cc4[C@H]3C2)cc1
0.12 nM | 11 nM | 480 nM | 6.2 nM | 6.9 nM | 2.8 nM | 190 nM | 2.3 nM | 3.7 nM |  |  | COc1ccccc1N1CCN(CCCCN2CCc3cc(-c4cccs4)ccc3C2=O)CC1
0.29 nM | 5.1 nM | 920 nM | 68 nM | 2.1 nM |  | 530 nM | 2.9 nM | 9.7 nM |  |  | COc1ccccc1N1CCN(CCCCN2CCCc3cc(-c4cccs4)ccc3C2=O)CC1
12 nM | 52 nM | 220 nM | 47 nM | 63 nM |  | 230 nM | 9.8 nM | 1.3 nM |  |  | COc1ccccc1N1CCN(CCCCN2CCc3c(cccc3-c3ccccc3)C2=O)CC1
0.25 nM | 38 nM | 640 nM | 38 nM | 15 nM | 3.3 nM | 330 nM | 3.4 nM | 5.4 nM |  |  | COc1ccccc1N1CCN(CCCCN2CCc3cc(-c4ccccc4)ccc3C2=O)CC1
0.27 nM | 3.2 nM | 2100 nM | 2.5 nM | 0.93 nM |  | 810 nM | 3 nM | 3.7 nM |  |  | COc1ccc2c(c1)CCCN(CCCCN1CCN(c3ccccc3OC)CC1)C2=O
 |  |  |  |  |  |  |  |  | 100 | 4 nM | Cc1nc(-c2ccc(C(=O)N[C@H]3CC[C@H](CCN4CCc5ccc(S(C)(=O)=O)cc5CC4)CC3)cc2)no1
1.3 nM | 38 nM | 3200 nM | 3.8 nM | 22 nM |  | 430 nM | 6.1 nM | 3.8 nM |  |  | COc1ccccc1N1CCN(CCCCN2CCc3cc(C#N)ccc3C2=O)CC1
1.6 nM | 26 nM | 2300 nM | 1.7 nM | 9.2 nM |  | 840 nM | 2.8 nM | 3.1 nM |  |  | COc1ccccc1N1CCN(CCCCN2CCc3cc(F)ccc3C2=O)CC1
 |  |  |  |  |  |  |  |  | 130 |  | COc1ccccc1N1CCN(CCCCNC(=O)c2ccc(-c3ccc(C(C)=O)cc3)cc2)CC1
0.5 nM | 24 nM | 1900 nM | 14 nM | 8.8 nM |  | 920 nM | 4.1 nM | 2.4 nM |  |  | C#Cc1ccc2c(c1)CCN(CCCCN1CCN(c3ccccc3OC)CC1)C2=O
0.21 nM | 16 nM | 580 nM | 19 nM | 4.8 nM | 2.3 nM | 330 nM | 3.3 nM | 1.6 nM |  |  | COc1ccccc1N1CCN(CCCCN2CCc3cc(-c4ccco4)ccc3C2=O)CC1
0.12 nM |  | 380 nM | 13 nM |  |  | 160 nM | 3.4 nM | 2.2 nM |  |  | COc1ccccc1N1CCN(CCCCN2CCc3cc(-c4ccncc4)ccc3C2=O)CC1
